ARFGAP1 inhibitor: inhibits rat ARF GTPase activating protein 1; Q62848; Arfgap1-stimulated ARF1 GTP hydrolysis, GDP FP detection; inhibition, % at 16.5 µM; AID 651572; actives 0.26% (n = 360,000);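 active = inhibition above a per-plate limit, mean inhibition of low control wells plus 3 SD, cut at about 25% in these data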;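 also: 0% = DMSO wells with enzyme and 100% = wells lacking Arfgap1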
Target sequence (Q62848 1-136 limits assumed): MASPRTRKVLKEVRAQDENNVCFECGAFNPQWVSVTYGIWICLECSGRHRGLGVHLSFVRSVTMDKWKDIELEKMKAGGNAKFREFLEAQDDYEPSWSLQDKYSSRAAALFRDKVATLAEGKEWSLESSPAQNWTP
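system = rat Arfgap1 catalytic domain, aa 1-136 | technique = FP, GDP Alexa 633 tracer displaced from anti-GDP antibody, 620/688 nm | compound = one concentration, 16.5 µM, DMSO 1.26% | medium = HEPES-based buffer, pH 7.5 | timing = compound-enzyme preincubation 20 min, reaction 120 min, detection 60 min, 25 °C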
LEDGF integ inh: blocks HIV-1 LEDGF/p75-dependent DNA integration | TR-FRET IN-LEDGF/p75 DNA integration, Eu/Cy5 | AID 743269 | inhibition, % at 3.7 µM | actives 0.64% (n = 370,000);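 active = inhibition above the screen-wide mean plus 3 SD, cut at about 13% in these data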;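 also: signal is the Cy5 over europium emission ratio at 671 and 618 nm; 0% = plate median of compound wells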
TDP2 inh: blocks human TDP2 phosphodiesterase activity; O95551; actives 0.34% (n = 370,000); inhibition, % at 12.8 µM; recombinant TDP2, T5PNP hydrolysis, p-nitrophenol absorbance 415 nm;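 active = inhibition above the mean of all tested compounds plus 3 SD, set per campaign, cut at about 25% in these data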;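 also: 0% = DMSO with enzyme and 100% = buffer with substrate but no TDP2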
Target sequence (O95551 whole entry, looked up): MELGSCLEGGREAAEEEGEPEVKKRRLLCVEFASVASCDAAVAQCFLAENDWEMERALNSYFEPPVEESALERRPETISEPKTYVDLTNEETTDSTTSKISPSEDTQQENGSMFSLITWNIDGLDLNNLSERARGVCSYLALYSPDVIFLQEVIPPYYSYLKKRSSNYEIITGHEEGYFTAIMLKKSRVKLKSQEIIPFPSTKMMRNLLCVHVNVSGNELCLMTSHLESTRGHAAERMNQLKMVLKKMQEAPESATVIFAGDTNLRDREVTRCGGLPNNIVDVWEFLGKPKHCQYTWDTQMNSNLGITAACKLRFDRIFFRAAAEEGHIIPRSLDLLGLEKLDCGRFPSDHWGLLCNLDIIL
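Incubation: 2 h at 37 °C; Test system: recombinant human TDP2; Quantity: enzyme 120 nM; Read-out basis: percent inhibition; Medium: 50 mM Tris-HCl pH 7.5 with Mg2+, KCl, DTT, BSA; Repeats: single replicate; Compound: 12.8 µM single point, 1% DMSO; Signal: epi absorbance; Reagent: 5 mM T5PNP chromogenic substrate; Benchmarks: no-enzyme high, DMSO-plus-enzyme low.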
ASAP1 GAP inh: ASAP1 ArfGAP inhibition; Q9ULH1; ASAP1-stimulated ARF1 GTP hydrolysis, GDP FP detection; inhibition, % at 16.5 µM; actives 0.19% (n = 360,000); AID 624377; in the data active = inhibition above about 25%;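 also: 0% = vehicle with enzyme and substrate and 100% = no enzyme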
Casp6 inh: inhibitors of human caspase-6. purified caspase-6, Z-VEID-R110 cleavage fluorescence. inhibition, % at 12.5 µM. actives 0.53% (n = 350,000). AID 686996;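 active = mean inhibition across replicates at least about 35%, with every replicate also reaching that limit, limit read from the data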;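 also: 0% = median of neutral control wells and 100% = no fluorescence left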
ARFGAP1 inh conf: rat ARFGAP1 inhibition, confirmed. shares compounds with ARFGAP1 inhibitor. ARFGAP1-stimulated ARF1 GTP hydrolysis, GDP tracer FP. inhibition, % at 16.5 µM. actives 30% (n = 890);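 active = average inhibition over triplicates above the hit cutoff set in the earlier primary screen, cut at about 25% in these data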;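 also: 0% = Arfgap1 plus ARF1-GTP with DMSO and 100% = wells lacking Arfgap1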
Active calls of the source: *; nt = no result shown. Rows were chosen to be rich in hits. Some 1.3% of all compounds tested hit in one or more screens of this group.

SMILES | ARFGAP1 inhibitor | LEDGF integ inh | TDP2 inh | ASAP1 GAP inh | Casp6 inh | ARFGAP1 inh conf
COCC(=O)Nc1ccc2c(c1)OC[C@H](C)N(Cc1ccccc1F)C[C@@H](C)[C@@H](OC)CN(C)C2=O | nt | nt | nt | nt | -0.1 | nt
CN1CCN(c2ccc(Cl)cc2NC(=O)/C=C/c2ccc(F)cc2)CC1 | 25.1* | 5.8 | 2.5 | 16.9 | 5.9 | 8.8
COc1ccc(-c2nc3cc(NC(=O)Cc4ccc(OC)c(OC)c4)ccc3o2)cc1 | 25.1* | 1.2 | 3.5 | 9.9 | nt | 14.8
CC(OC(=O)c1cc2c(s1)CCCCC2)C(=O)NC(N)=O (stereo unspecified) | 28.4* | 1.2 | 5.0 | -11.6 | -0.9 | -3.6
Cc1ccc2nc(-c3ccc(SCC(=O)Nc4nc(C)cs4)nc3)[nH]c2c1 | 25.2* | -1.1 | -5.0 | -5.6 | nt | 33.5*
OC(CNCCC1C=Nc2ccccc21)Cn1c2ccc(Cl)cc2c2cc(Cl)ccc21 (stereo unspecified) | 28.0* | 0.1 | -3.0 | 12.7 | nt | 42.2*
O=C(/C=C/c1cccs1)Nc1ccc(N2CCOCC2)c(S(=O)(=O)Nc2ccccc2Cl)c1 | 4.1 | -2.9 | -7.0 | 8.0 | nt | nt
Cc1c(C(=O)NCc2cccc(Cl)c2)sc(=O)n1Cc1cccc(F)c1 | -2.5 | 1.3 | 10.8 | 6.3 | 2.7 | nt
Nc1nonc1-c1nc2ccccc2n1Cc1ccc(Cl)cc1 | 24.7* | -2.2 | -12.5 | 7.7 | nt | 1.3
COc1cccc(NS(=O)(=O)NC(=O)c2cn(C)c3ccccc23)c1 | -15.3 | -0.4 | 1.4 | -10.6 | -0.3 | nt
COc1ccc(C(=O)C=CNNC(=O)c2ccc(Cl)cc2)cc1 | 26.1* | 2.9 | 1.8 | -7.6 | -1.7 | -0.7
Cc1ccc(N=Nc2c(N)n[nH]c2N)cc1 | -0.1 | 0.2 | 7.4 | 1.7 | -0.7 | nt
O=C(Nc1ccc(Cl)cc1)OCc1cn(-c2ccc(Cl)cc2)nn1 | 68.1* | -3.9 | -13.4 | 77.9* | nt | 52.6*
O=C(NCCc1ccc(F)cc1)c1cccc(NC(=O)c2ccccc2)c1 | 37.0* | 3.6 | 12.1 | 12.8 | 0.1 | 3.1
CCOc1ccc(-n2c(SCc3ccc([N+](=O)[O-])cc3)nnc2-c2ccccc2)cc1 | 33.4* | -3.6 | -6.8 | 6.0 | nt | -2.1
COc1ccc(-c2c(-c3ccc(OCC(=O)NN)cc3O)n[nH]c2C(F)(F)F)cc1 | 31.9* | 1.3 | -7.4 | 24.6 | nt | 23.9
NS(=O)(=O)c1ccc(CCNC(=O)CNS(=O)(=O)c2cccc(Br)c2)cc1 | 28.2* | 1.4 | -7.2 | 2.6 | -1.1 | -2.3
O=C(NNC(=S)Nc1ccc(Cl)c(Cl)c1)c1ccccn1 | 25.8* | -48.4 | -2.6 | -4.5 | 0.2 | -0.6
O=C(/C=C/c1ccc(F)cc1)Nc1cc(S(=O)(=O)N2CCOCC2)ccc1N1CCCC1 | 7.7 | 3.0 | 1.0 | -8.4 | nt | nt
COc1ccc(S(=O)(=O)NCC2CCC(C(=O)N3CCC4(CC3)OCCO4)CC2)cc1 (stereo unspecified) | 35.2* | -2.0 | -4.7 | 0.3 | nt | -7.1
Cc1cc(C)n(C(C)CNS(=O)(=O)c2ccc(Cl)cc2)n1 (stereo unspecified) | 24.7* | 2.3 | -4.1 | 8.4 | 3.1 | -1.7
Cc1ccc(-c2cc(-c3ccccc3[N+](=O)[O-])[nH]n2)c(O)c1 | 40.6* | 0.7 | -8.4 | 11.9 | 5.8 | 6.9
COc1ccc(C(=O)N/N=C/c2cc(Br)ccc2O)cc1OC | 32.6* | -6.2 | -1.8 | 13.0 | -1.3 | 50.0*
COc1ccc(CNC(=O)CCS(=O)(=O)c2ccc3c(c2)NC(=O)CS3)cc1 | 25.1* | -1.9 | -10.1 | 1.1 | 3.8 | -3.2
COc1ccccc1/C=C1/SC(=S)N(CCC(=O)Nc2cccnc2)C1=O | -1.1 | -4.5 | -6.3 | 10.2 | -5.3 | nt
CCCC(=O)Nc1ccc2c(c1)C(=O)N(C)C[C@@H](OC)[C@@H](C)CN(C(=O)c1ccncc1)[C@@H](C)CO2 | nt | nt | nt | nt | 2.9 | nt

High-throughput results (PubChem BioAssay)
